# Reference: ChEMBL document CHEMBL4325904 (Eur J Med Chem, 2019)
# Calls of active or inactive are those of the source. The calls are words filed in the database; no cut-off is given here.
# Legend:
# [1] = target: T1, Histone deacetylase 8 (Homo sapiens, UniProt Q9BY41); assay: Inhibition of recombinant C-terminal His-tagged human HDAC8 (1 to 377 residues) expressed in Baculovirus infected insect cells using RHK-K(Ac)-AMC as substrate by fluorimetric assay
# T1 sequence (Q9BY41 whole entry): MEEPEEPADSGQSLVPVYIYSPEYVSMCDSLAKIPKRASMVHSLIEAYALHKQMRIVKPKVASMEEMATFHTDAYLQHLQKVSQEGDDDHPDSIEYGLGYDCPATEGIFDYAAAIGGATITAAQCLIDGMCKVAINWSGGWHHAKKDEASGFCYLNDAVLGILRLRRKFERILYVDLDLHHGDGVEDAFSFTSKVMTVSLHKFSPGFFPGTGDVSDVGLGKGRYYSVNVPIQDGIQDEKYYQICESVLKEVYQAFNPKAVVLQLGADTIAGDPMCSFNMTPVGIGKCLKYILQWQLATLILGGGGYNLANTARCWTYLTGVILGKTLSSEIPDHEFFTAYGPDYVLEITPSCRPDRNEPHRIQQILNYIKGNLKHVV
# [2] = target: Histone deacetylase 3/Nuclear receptor corepressor 2 (HDAC3/NCoR2) (Homo sapiens, UniProt O15379); format: cell-based
# [3] = Drug uptake in human A549 cells cytoplasm at 1 uM after 2 hrs by naphthalimide dye-based inverted light fluorescence confocal microscopic analysis; format: ADME, subcellular; conditions: a549, 2 h
# Summary of the method: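 A549 cells incubated 2 hours with compound at 1 µM; intracellular distribution imaged by confocal microscopy with 405 nm laser excitation, emission collected at 460–560 nm.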
# [4] = target: Histone deacetylase 1 (Homo sapiens, UniProt Q13547); assay: Inhibition of recombinant full length C-terminal FLAG/His-tagged human HDAC1 (1 to 482 residues) expressed in sf21 cells using RHK-K(Ac)-AMC as substrate by fluorimetric assay
# [5] = target: T2, Histone deacetylase 11 (Homo sapiens, UniProt Q96DB2); assay: Inhibition of recombinant C-terminal His-tagged human HDAC11 (1 to 347 residues) expressed in Baculovirus infected insect cells using RHKK-Ac as substrate by fluorimetric assay
# T2 sequence (Q96DB2 whole entry): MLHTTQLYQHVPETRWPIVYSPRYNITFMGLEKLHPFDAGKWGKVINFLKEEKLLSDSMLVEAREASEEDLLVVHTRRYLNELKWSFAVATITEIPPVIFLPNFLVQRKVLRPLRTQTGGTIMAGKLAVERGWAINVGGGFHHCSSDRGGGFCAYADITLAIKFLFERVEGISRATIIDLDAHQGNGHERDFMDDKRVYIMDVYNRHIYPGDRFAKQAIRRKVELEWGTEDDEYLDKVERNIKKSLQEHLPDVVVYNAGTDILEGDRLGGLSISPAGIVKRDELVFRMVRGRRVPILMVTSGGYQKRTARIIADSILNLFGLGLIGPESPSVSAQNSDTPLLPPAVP
# [6] = test system: Kasumi 1; assay: Antiproliferative activity against human Kasumi-1 cells after 72 hrs by resazurin dye-based assay; format: functional, cell-based; conditions: Kasumi 1, 72 h
# Summary of the method: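 KASUMI-1 cells incubated with compounds for 72 hr; viability read with resazurin reagent. IC50 taken as the mean of three experiments, each run in duplicate.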
# [7] = Drug uptake in human A549 cells lysosome at 1 uM after 2 hrs by Lyso-tracker red-based inverted light fluorescence confocal microscopic analysis; conditions: a549, 2 h
# [8] = target: T3, Protein deacetylase HDAC6 (Homo sapiens, UniProt Q9UBN7); assay: Inhibition of recombinant N-terminal GST-tagged human HDAC6 (1 to 1215 residues) expressed in Baculovirus infected insect cells using RHKK-Ac as substrate by fluorimetric assay
# T3 sequence (Q9UBN7 whole entry): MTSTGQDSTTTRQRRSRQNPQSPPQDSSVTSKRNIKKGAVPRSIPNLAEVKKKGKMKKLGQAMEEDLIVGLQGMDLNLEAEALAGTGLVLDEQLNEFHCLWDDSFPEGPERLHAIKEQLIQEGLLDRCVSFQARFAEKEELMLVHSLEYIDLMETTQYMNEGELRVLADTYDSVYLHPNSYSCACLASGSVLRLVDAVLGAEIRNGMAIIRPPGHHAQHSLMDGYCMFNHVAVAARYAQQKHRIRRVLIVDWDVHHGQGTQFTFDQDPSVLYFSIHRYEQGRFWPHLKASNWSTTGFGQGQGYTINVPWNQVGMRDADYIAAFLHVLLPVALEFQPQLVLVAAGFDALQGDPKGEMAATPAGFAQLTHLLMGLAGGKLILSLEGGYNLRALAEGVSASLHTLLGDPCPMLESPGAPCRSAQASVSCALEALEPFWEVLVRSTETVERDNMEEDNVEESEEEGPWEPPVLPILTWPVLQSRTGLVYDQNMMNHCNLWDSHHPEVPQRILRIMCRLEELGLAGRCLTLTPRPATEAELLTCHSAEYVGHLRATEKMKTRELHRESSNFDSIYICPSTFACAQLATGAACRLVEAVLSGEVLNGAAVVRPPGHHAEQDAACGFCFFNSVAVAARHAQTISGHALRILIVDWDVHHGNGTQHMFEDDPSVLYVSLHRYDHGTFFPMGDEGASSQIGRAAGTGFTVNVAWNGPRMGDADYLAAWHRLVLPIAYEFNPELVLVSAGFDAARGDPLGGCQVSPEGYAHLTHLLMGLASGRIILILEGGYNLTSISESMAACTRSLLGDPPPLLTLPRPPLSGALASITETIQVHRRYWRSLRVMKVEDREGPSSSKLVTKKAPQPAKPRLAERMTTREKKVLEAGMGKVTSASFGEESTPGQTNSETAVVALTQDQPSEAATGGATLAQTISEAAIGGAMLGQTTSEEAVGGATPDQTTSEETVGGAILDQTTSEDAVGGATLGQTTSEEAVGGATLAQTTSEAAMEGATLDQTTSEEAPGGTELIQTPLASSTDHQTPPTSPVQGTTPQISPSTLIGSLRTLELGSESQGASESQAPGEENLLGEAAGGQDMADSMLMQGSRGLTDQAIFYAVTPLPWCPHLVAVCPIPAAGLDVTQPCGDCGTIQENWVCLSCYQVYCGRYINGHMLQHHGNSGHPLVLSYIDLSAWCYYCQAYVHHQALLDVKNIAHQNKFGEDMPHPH
# [9] = Drug uptake in human A549 cells lysosome at 1 uM after 2 hrs by naphthalimide/Lysotracker Deep Red dye-based inverted light fluorescence confocal microscopic analysis; format: ADME, subcellular; conditions: a549, 2 h
# [10] = organism: Homo sapiens; assay: Selectivity ratio of IC50 for human recombinant full length C-terminal His-tagged HDAC3 (1 to 428 residues)/N-terminal GST-tagged NCOR2 (395 to 489 residues) to IC50 for recombinant N-terminal GST-tagged human HDAC6 (1 to 1215 residues)
# [11] = organism: Homo sapiens; assay: Selectivity ratio of IC50 for recombinant full length C-terminal FLAG/His-tagged human HDAC1 (1 to 482 residues) to IC50 for recombinant N-terminal GST-tagged human HDAC6 (1 to 1215 residues)
# [12] = test system: Danio rerio; assay: Antiangiogenic activity in zebrafish embryo assessed as effect on blood vessel development at 10 uM administered from 24 to 50 hrs post fertilization for 24 hrs and measured after 72 hrs by alkaline phosphatase assay; format: functional, organism-based
# Summary of the method: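 Zebrafish embryos exposed at 10 µM from 24–50 hpf alongside vehicle-only controls; at 72 hpf embryos stained with alkaline phosphatase to visualise blood vessels.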
# [13] = organism: Homo sapiens; assay: Selectivity ratio of IC50 for human HDAC1 to IC50 for human HDAC6
# [14] = target: T3, Protein deacetylase HDAC6; assay: Inhibition of human HDAC6 using (Z-(Ac)Lys-AMC) as substrate after 90 mins by fluorescence analysis
# Sequence of Histone deacetylase 1 (Q13547 whole entry, the tested form may be a part): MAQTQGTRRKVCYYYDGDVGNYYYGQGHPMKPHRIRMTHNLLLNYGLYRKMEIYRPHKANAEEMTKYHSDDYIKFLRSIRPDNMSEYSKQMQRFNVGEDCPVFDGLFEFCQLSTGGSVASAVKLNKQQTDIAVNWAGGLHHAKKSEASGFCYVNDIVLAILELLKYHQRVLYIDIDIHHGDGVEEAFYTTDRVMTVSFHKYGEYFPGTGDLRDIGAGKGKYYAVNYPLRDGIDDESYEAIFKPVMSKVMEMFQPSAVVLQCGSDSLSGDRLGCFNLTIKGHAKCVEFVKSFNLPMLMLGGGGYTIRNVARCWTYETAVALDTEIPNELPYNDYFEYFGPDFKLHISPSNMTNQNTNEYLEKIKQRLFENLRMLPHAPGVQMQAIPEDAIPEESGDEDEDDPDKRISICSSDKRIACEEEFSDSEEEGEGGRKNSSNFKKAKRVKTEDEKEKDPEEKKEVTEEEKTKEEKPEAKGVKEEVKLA
# Sequence of Histone deacetylase 3/Nuclear receptor corepressor 2 (HDAC3/NCoR2) (O15379 whole entry): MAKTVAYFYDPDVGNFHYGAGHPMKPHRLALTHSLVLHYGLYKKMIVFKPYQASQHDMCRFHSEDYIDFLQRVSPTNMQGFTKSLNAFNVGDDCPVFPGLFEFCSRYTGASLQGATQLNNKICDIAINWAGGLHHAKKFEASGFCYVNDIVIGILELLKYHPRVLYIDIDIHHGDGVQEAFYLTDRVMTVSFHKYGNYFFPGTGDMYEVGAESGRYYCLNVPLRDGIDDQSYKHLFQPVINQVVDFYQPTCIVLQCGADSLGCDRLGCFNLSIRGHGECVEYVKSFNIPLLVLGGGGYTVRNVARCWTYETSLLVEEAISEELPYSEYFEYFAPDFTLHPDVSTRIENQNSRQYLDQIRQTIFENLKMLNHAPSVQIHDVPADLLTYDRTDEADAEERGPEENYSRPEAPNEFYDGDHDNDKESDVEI
# Sequence of Histone deacetylase 3/Nuclear receptor corepressor 2 (HDAC3/NCoR2) (Q9Y618 whole entry, further chain): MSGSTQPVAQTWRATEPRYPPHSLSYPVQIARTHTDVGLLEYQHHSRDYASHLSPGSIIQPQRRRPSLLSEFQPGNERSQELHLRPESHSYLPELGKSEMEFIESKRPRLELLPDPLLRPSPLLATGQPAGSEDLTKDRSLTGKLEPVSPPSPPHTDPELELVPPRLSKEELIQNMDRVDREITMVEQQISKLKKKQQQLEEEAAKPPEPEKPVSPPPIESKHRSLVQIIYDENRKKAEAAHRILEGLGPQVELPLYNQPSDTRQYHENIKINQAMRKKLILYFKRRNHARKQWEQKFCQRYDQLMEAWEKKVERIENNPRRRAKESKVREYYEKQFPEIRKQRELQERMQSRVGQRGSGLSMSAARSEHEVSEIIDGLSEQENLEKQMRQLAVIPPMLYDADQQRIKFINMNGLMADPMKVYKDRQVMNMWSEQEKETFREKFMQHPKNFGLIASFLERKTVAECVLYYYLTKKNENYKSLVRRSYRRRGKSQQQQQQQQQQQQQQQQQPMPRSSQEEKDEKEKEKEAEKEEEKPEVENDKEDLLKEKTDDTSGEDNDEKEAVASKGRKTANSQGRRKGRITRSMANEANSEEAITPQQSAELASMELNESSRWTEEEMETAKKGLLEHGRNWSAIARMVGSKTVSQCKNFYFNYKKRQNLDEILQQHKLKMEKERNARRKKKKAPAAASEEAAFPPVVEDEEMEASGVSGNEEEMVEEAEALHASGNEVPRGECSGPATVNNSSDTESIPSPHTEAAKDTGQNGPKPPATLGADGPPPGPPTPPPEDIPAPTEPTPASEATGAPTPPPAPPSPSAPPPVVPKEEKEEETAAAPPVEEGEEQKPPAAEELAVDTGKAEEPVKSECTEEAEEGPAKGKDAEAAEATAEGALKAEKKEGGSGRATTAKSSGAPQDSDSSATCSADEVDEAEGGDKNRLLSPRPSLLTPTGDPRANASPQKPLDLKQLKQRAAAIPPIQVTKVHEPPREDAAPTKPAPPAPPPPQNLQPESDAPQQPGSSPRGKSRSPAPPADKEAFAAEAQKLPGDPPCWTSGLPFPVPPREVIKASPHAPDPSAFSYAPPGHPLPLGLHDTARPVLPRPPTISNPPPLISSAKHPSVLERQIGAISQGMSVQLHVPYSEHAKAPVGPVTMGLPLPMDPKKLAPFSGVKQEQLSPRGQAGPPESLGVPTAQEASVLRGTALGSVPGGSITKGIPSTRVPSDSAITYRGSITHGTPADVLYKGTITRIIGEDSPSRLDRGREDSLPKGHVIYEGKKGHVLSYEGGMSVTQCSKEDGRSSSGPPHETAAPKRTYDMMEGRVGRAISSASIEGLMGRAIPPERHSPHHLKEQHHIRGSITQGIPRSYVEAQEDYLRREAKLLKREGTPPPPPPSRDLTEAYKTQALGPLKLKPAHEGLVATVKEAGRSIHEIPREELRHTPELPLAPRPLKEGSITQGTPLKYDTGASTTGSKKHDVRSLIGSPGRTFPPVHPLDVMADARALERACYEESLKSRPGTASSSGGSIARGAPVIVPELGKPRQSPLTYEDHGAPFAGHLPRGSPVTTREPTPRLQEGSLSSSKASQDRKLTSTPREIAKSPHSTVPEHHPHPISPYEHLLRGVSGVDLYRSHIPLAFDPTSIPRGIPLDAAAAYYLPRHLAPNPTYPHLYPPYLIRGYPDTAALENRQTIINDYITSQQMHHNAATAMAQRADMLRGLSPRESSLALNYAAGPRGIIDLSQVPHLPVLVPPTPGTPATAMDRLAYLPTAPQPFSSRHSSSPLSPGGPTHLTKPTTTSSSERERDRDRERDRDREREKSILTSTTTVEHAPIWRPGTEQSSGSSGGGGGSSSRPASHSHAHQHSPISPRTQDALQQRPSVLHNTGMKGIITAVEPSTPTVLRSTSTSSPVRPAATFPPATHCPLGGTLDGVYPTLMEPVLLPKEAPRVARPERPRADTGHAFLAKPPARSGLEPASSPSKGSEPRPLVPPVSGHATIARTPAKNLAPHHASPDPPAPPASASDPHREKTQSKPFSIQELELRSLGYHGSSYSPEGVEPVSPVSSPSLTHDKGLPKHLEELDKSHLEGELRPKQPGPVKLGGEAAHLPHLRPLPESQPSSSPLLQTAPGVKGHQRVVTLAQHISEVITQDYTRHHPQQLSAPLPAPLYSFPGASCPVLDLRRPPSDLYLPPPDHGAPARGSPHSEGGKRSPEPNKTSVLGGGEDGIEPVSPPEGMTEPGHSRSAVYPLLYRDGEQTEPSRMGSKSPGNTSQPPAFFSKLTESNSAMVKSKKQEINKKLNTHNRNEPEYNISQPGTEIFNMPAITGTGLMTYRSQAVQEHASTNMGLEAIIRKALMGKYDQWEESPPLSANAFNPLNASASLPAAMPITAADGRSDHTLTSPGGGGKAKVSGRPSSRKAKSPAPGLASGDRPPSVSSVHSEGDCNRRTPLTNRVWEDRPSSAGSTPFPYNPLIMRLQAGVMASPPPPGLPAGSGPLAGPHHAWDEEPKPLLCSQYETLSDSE
Structure (SMILES),IC50 [1] [nM],IC50 [2] [nM],Drug uptake [3],IC50 [4] [nM],IC50 [5] [nM],Drug uptake [7],IC50 [8] [nM],Drug uptake [9],Ratio IC50 [10],Ratio IC50 [11],Activity [12],Ratio IC50 [13],IC50 [14] [nM],IC50 [6] [nM]
CN(Cc1ccccc1)c1ccc2c3c(cccc13)C(=O)N(CCCCCC(=O)NO)C2=O,1400,700,,2380,1220,,9.7,,72,245,,,,810
O=C(CCCCCN1C(=O)c2cccc3c([N+](=O)[O-])ccc(c23)C1=O)NO,620,1620,,630,1020,,5.7,,284,111,,,,570
CC(/C=C/C(=O)NO)=C\[C@@H](C)C(=O)c1ccc(N(C)C)cc1,,,,,,,,,,,Active,,,
O=C(CCCCCN1C(=O)c2cccc3cccc(c23)C1=O)NO,,,,,,,,,,,Active,,,490
O=C(NO)c1ccc(CNC(=O)c2cc(Cn3c4ccccc4c4ccccc43)on2)cc1,,,,,,,,,,,,490,0.61,

# Second part, led by results:
IC50 [1] [nM],IC50 [2] [nM],Drug uptake [3],IC50 [4] [nM],IC50 [5] [nM],Drug uptake [7],IC50 [8] [nM],Drug uptake [9],Ratio IC50 [10],Ratio IC50 [11],Activity [12],Ratio IC50 [13],IC50 [14] [nM],Structure (SMILES),IC50 [6] [nM]
> 10000,290,Active,430,8120,Active,> 10000,Active,,,,,,Nc1ccccc1NC(=O)CCCCCN1C(=O)c2cccc3c(N4CCOCC4)ccc(c23)C1=O,640
1810,320,,1430,290,,12,,27,119,,120,12,O=C(CCCCCN1C(=O)c2cccc3c(N4CCOCC4)ccc(c23)C1=O)NO,290
4070,550,,3060,210,,14,,39,219,,,,O=C(CCCCCN1C(=O)c2cccc3c(Nc4cccc(F)c4)ccc(c23)C1=O)NO,320
4090,470,,2380,190,,13,,36,183,,,,O=C(CCCCCN1C(=O)c2cccc3c(Nc4ccccc4)ccc(c23)C1=O)NO,280
> 10000,200,,740,9350,,> 10000,,,,,,,Nc1ccccc1NC(=O)CCCCCN1C(=O)c2cccc3cccc(c23)C1=O,1090
